Like-named read-outs stand apart in the source and are kept apart here. Non-standard residues stand in square brackets, D forms with d. Residues, ends and D or L forms follow the SMILES beside them. *: point of attachment. 5FAM = O=C1OC2(c3ccc(O)cc3Oc3cc(O)ccc32)c2ccc(C(=O)*)cc21; Trp(6-Cl) = N[C@@H](Cc1c[nH]c2cc(Cl)ccc12)C(=O)O; pY = N[C@@H](Cc1ccc(OP(=O)(O)O)cc1)C(=O)O; Ac3c = NC1(C(=O)O)CC1; Aib = CC(C)(N)C(=O)O; βAla = NCCC(=O)O
Tests used:
MDM2 = settings: cited from earlier work
[1] = test system: HepG2 human hepatocellular carcinoma cells; experiment: Cell uptake and specificity of [^18F]6 in HepG2 cells; format: cell-based
Outline: (§1)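 Cells (HepG2 in MEM, SJSA-1 in RPMI 1640, both with 10% FBS) were seeded at 2×10^5/well and held overnight at 37°C. Medium was swapped for serum-free medium holding 18.5 kBq tracer; incubation was at 37°C for 0.5, 1 or 2 h. Blocking used unlabeled parent inhibitor, either 5–50 µM for 1 h or 25 µM for the time course.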

[2] = test system: SJSA-1 human osteosarcoma cells; experiment: Cell uptake and specificity of [^18F]6 in SJSA-1 cells; format: cell-based
Outline: as §1

P-glycoprotein = settings: neuroblastoma cells; cited from earlier work
[3] = cited from earlier work

CSCC[C@H](NC(=O)[C@H](Cc1ccccc1)NC(=O)CCNC(=O)CCNC(=O)c1ccc2c(c1)C(=O)OC21c2ccc(O)cc2Oc2cc(O)ccc21)C(=O)NC(C)(C)C(=O)N[C@@H](Cc1ccc(OP(=O)(O)O)cc1)C(=O)N[C@@H](Cc1c[nH]c2cc(Cl)ccc12)C(=O)N[C@@H](CCC(=O)O)C(=O)NC1(C(=O)N[C@@H](CC(C)C)C(=O)N[C@@H](CC(N)=O)C(N)=O)CC1 [5-FAM-PMDM6] ({5FAM-βAla-βAla}-FM[Aib][pY][Trp(6-Cl)]E[Ac3c]LN-NH2; N-terminus and C-terminus assumed)
Kd (MDM2; read-out: binding affinity (Kd) towards MDM2, literature, same assay): 1 ± 0.1 nM

COc1cc(C(=O)O)ccc1NC(=O)[C@@H]1N[C@@H](CC(C)(C)C)[C@](C#N)(c2ccc(Cl)cc2F)[C@H]1c1cccc(Cl)c1F [RG7388, Idasanutlin]
IC50 (MDM2; read-out: IC50 disrupting the MDM2-p53 interaction): […] | effect of blocking on [^18F]6 uptake ([1]; HepG2, 25 μM RG7388, all time points 30-120 min): significantly decreased | inhibition at 50 µM ([1]; Homo sapiens, HepG2, 1 h, read-out: inhibition of [^18F]6 uptake): > 80% | inhibition at 50 µM ([2]; Homo sapiens, SJSA-1, 1 h, read-out: inhibition of [^18F]6 uptake): > 80% | effect of blocking on [^18F]6 uptake ([2]; SJSA-1, 25 μM RG7388, all time points 30-120 min): significantly decreased | substrate of P-glycoprotein (P-glycoprotein): not a good substrate | stability in humans in vivo [3]: fully stable

COc1ccc2[nH]c3c(-c4cccc5ccccc45)nccc3c2c1 [SP-141]
Kd (MDM2; read-out: binding affinity Kd): 43 nM

Reference: article PMC8775362 (Molecular pharmaceutics, 2021)
